Measurements published in the EternaBench riboswitch data.

Tested on: MS2 coat protein
Assay: apparent Kd, MS2 coat protein; higher = weaker binding; RNA-MaP array; FMN 200 µM where present
In short: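 Each design was made on Illumina sequencing-chip clusters by stalled E. coli RNA polymerase and titrated with SNAP-549-labelled MS2 coat protein from 0.7 or 1.5 nM, doubling to 3 µM, in the absence and then the presence of constant ligand. The buffer was 100 mM Tris-HCl pH 7.5, 80 mM KCl, 4 mM MgCl2, BSA, DTT, yeast tRNA and Tween-20. The apparent Kd is the median of filtered per-cluster fits of binding curves, with green signal normalised to red-channel RNA signal and control-cluster median Fmax.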

[1] = designed as: OFF switch for flavin mononucleotide, no ligand
[2] = ligand present: flavin mononucleotide, designed as: OFF switch for flavin mononucleotide
[3] = designed as: ON switch for flavin mononucleotide, no ligand
[4] = ligand present: flavin mononucleotide, designed as: ON switch for flavin mononucleotide

Row | Sequence | apparent Kd [1] [nM] | apparent Kd [2] [nM] | apparent Kd [3] [nM] | apparent Kd [4] [nM]
1 | UCGUGAAGGACAGGAUAUGGACAUGAGGAUCACCCAUGUACAUGGGAUUAUAUACUGAAUUUAUACUAGAAGGGUUACAUAAAU | 31.7 | 19.8 |  | 
2 | GUUCGUUUGAUAGGAUAUCGCUAUACAUGAGGAUCACCCAUGUUUACCACGCUGGUUUUUCGUACCGAGAAGGAUUCUGAUGAU |  |  | 40.2 | 36.2
3 | GAUGUAUUCGUAGGAUAUCCGUCGCCACCGUGUGGAGAAGGACGAACAUGAGGAUCACCCAUGUAUCAUGGUGUAGACGCUUUC | 63.6 | 70.9 |  | 
4 | AAUUGACACGUAGGAUAUCGAUCUAAAUUAACUCGAGAAGGACGUACAUGAGGAUCACCCAUGUUUAAUGGAGUAGAUAUGUUG | 121 | 398 |  | 
5 | AUCAGCUCGUCAGGAUAUACGUAACUGCGUCAGCAGUGUGGUAAGAUCACAUGAGGAUCACCCAUGUAGAAGGGACGAGCUGAU |  | 529 |  | 
6 | UAGUUACAUGAGGAUCACCCAUGUGAGGAUAUGAGUCAGUCACGGUGACGUGGCUGACUCAGAAGGCACUAUGG | 198 | 154 |  | 
7 | CGAUCUUCAGUCAGGAUAUGCUGGCACGAAGAGUUGUAGAAGGGACAUGAGGAUCACCCAUGUCGGACGUUGUA | 19 | 17.4 |  | 
8 | UCCUUGUCCUGAGGAUAUCCGUGGUUACCGACAGGAGAAGGCAGGACAUGAGGAUCACCCAUGUACCCAGAAAACGUGCAGAGU | 133 | 210 |  | 
9 | CGAUAACAUAGUUAUCAGUAACGGACAUGAGGAUCACCCAUGUAGGAUAUGUUACUCAACGAGUAACAGAAGGACAUGAGUCUU | 19.2 | 91.2 |  | 
10 | GUUUUAUAAGAGAAGGAGGACUUCAUGAGGAUCACCCAUGUGUUAGUACUUAGGAUAUUUGAUAACAUGAGGAUCACCCAUGUC |  |  | 27.6 | 27.7
11 | GUCAGCUCGUGAGGAUAUACAACACUGCUUCGGCAGUGUAUUAAGAUCACAUGAGGAUCACCCAUGUAGAAGGCCCGAGCUGAU | 10.2 | 139 |  | 
12 | GGAUUACAUGAGGAUCACCCAUGUGAGGAUAUCGAUGUCCUCCCUCCCGUGCGGGACUCGAGAAGGCACUUGGA | 51.9 | 78.8 |  | 
13 | GUCUGCUCGUGAGGAUAUACAACACUGCUUCGGCAGUGUAUUAAGAUCACAUGAGGAUCACCCAUGUAGAAGGCACGAGCUGAU | 14.1 | 252 |  | 
14 | AUAGGUCAAGGAUAUACAUGAGGAUCACCCAUGUAAAUAACUCCAUCCAACUCCACAAGUAGAAGGUGAAAUAA | 17 | 16.5 |  | 
15 | AUAAAUCAUGUAGGAUAUGCGUGGCGAAGCUAUGCAGAAGGACAUGAGGAUCACCCAUGUCUAUCCGUCUGCGUACAGACGGAA | 26.2 | 216 |  | 
16 | UCAUAUUUACAAGGAUAUCAAUAUAAUAUAAUACCAACAUGAGGAUCACCCAUGUAUUAGCGUAAUGAGAAGGUGUAUUGUCGG |  |  | 51.2 | 41.4
17 | GCAGCACUCAUUAACAUGAGGAUCACCCAUGUCAAAAGACAUGAGGAUAUGCAUCUGAAGAAGAUGCAGAAGGCAUUGUGCUGC |  |  | 555 | 25.6
18 | GGUGGUACAGAGAAGGCGCCGCAGCUCUUCCUCCCAUCCCAACGACAUGAGGAUCACCCAUGUAGCGAGGAUAUCUGUGCCAUC | 7.05 | 22.5 |  | 
19 | CCAUAAAUGAUCCAUUUUUACUACAUGAGGAUCACCCAUGUGCAGGAUAUCGUGAAAGUUAAAUACGAGAAGGGCAAGAACUGC | 218 | 230 |  | 
20 | GGGAGACAUGAGGAUCACCCAUGUGAAAACGUGUGAGGAUAUCAAUGGAAACCAUACUGUUGAGAAGGCACUUGUC |  |  | 118 | 41.2
21 | GGUACUCAAAGAGUACUUGGUCGAACAUGAGGAUCACCCAUGUAGGAUAUGCGAAGCAAGAAGUAGCAGAAGGGCAUGUGCAGC | 17.7 | 16.1 |  | 
22 | CCUCCACAUGAGGAUCACCCAUGUCAGGAUAUCGUGUGUGCGUUUUCGGUCUUUCGUGCGAGAAGGGACGUCUG | 68.7 | 62.9 |  | 
23 | UCGGCGCGAGGAUAUGCGGUUUGUGCUUUGGGCCCUGGCGUACAUGAGGAUCACCCAUGUAGAAGGCGUGUUGC | 21.3 | 21.3 |  | 
24 | AUCAGCUCGUCAGGAUAUACGUCACUGCGUCAGCAGUGUGGUACGAUCACAUGAGGAUCACCCAUGUAGAAGGGACGAGCUGAU | 12.7 | 215 |  | 
25 | ACAACAAAGUGAGGAUAUACAUAAUUCAUAACUGUAGAAGGCACAAACCUCAAUACAUGAGGAUCACCCAUGUUAUAUAUCUAA | 34.8 | 38.5 |  | 
26 | UUCGGUGAAGGAUAUAGGGCUCGGUACAUGAGGAUCACCCAUGUUGCUUUAUGUUCCACCCUAGAAGGUUAUCACC | 417 | 370 |  | 
27 | GUCUACCAGCUAGGAUAUGCAGUACAUUAAAAUGUAGAAGGAGCACGAUCCAGACAUGAGGAUCACCCAUGUGGGCGGUAGGCA | 20.9 | 18.6 |  | 
28 | CUAUAUAAUACCUCAUGUACAUGAGGAUCACCCAUGUUAACUUAGGAUAUAUUUAUAUUAAUAAAGUAGAAGGAAGUACUAUUU | 23.3 | 19.4 |  | 

Row | Sequence | apparent Kd [1] [nM] | apparent Kd [2] [nM] | apparent Kd [3] [nM] | apparent Kd [4] [nM]
29 | GUAGUGUAUGUAGGAUAUGUGAAGCAAAGCUUCACAGAAGGACAUGAGGAUCACCCAUGUAUUGCAGCCUGCAAUCAGGCUGCU | 41 | 144 |  | 
30 | AGGGCAACAGGAUAUCAUACAAUCUACAUGAGGAUCACCCAUGUGCCUCUUUUCAUACUGUGAGAAGGGUUGUCGG | 64.8 | 63.8 |  | 
31 | UUACUAUUGGAGAAGGCUCGAUAAUAUAUAAUGGGAGGAUAUCCAACAUGAGGAUCACCCAUGUUUCACCCAUAUGAGGAUCAC | 12.6 | 13.2 |  | 
32 | UGACAUAUAUAGAAGGGUAUGUGGGAAUUACAUGAGGAUCACCCAUGUUUUAUAGGAUAUGUAUAUAGUUUUUAAUCAAGUUUA | 35.1 | 26.9 |  | 
33 | GUUAGUUAAGGAUAUACAGGGAGCUGCGGCGUCUCGCCGCAACAUGAGGAUCACCCAUGUAGAAGGUGACCUUU | 529 | 406 |  | 
34 | AAGGGACAUGAGGAUCACCCAUGUUCGAAAGACGAUGGAUCGCAGGAUAUCCAGUGUUAGAGAGAGGAGAAGGGUGAUCCUAUU |  |  | 36.3 | 27.7
35 | AGUAAGAUGCAGAAGGUGUUAGCUAGAGCUACGACAUGAGGAUCACCCAUGUACUAGAAACAGUACAAGGAUAUGCAUCUUACG |  |  | 16.6 | 6.47
36 | AUACAUGAGGAUCACCCAUGUUACUGGGUCUUAAUAGAUCGUAGAAGGAUGUUAUUAUAAAUUUCAUAGGAUAUACUAUUUUGU | 61.1 | 38.6 |  | 
37 | CUGCUGGAGCUUUGCUCUAGUCGUACAUGAGGAUCACCCAUGUAGGAUAUGGUAGGCUUUGCUUACUAGAAGGAUAGAGUGGUC | 76.4 | 32.8 |  | 
38 | UGUCGGAGCAGAGGAUAUACAUGAGGAUCACCCAUGUAAUAAAGUGAAGCCUGGAAACAGGCAAUGUAGAAGGCUGCUCCGAUA | 12 | 88.6 |  | 
39 | UUAAUGUGAGGAUAUCAGGUGUGCUAGCGUACUGGUACAUCUGAGAAGGCACAUGAGGAUCACCCAUGUUCCUU | 16.4 | 55.3 |  | 
40 | CCAUGCAGUGUGAGGAUAUGCUGGUCCUUGGAUCAGCAGAAGGCACAUGAGGAUCACCCAUGUGAAUAGCGUGG | 44.6 | 356 |  | 
41 | UUAUUGGGACAGAAGGGCAUUUACAUGAGGAUCACCCAUGUUCAUCAUUGCAGGAUAUGUAUUACAUGAGGAUCAUCUAUGUUA |  |  | 259 | 36.9
42 | AAUAUGUUGCAGAAGGUUAUUUUUAUAACGAUCCACUUGACAUGAGGAUCACCCAUGUAAUUGUUGAAGGAUAUGCAAUAUAUU | 6.79 | 7.11 |  | 
43 | GUGCGGUGAGGAUAUACGUAGGUGAAAAUCUGUGUGUUCCUACAUGAGGAUCACCCAUGUAGAAGGCAUGGCAC | 148 | 45.3 |  | 
44 | ACCACGUCAGCGAUAUGAUCGAGAGAUCAUGUCGCUGAAUUUAGAAGGACAUGAGGAUCACCCAUGUAGGAUAUGGGUCGUGGA |  |  | 39.1 | 11.8
45 | CUCGUCUGGAAACGGAGCGGCCAACAUGAGGAUCACCCAUGUGAGGAUAUGCCUACUAAAAGUAGGCAGAAGGCGCAAUUGGCA | 20.3 | 36 |  | 
46 | CGUGCGUCGACAGGAUAUACAGAUUGGCUCCGGUACAUGAGGAUCACCCAUGUAGAAGGGUCACGCACAGUUAGUUCGUUAUUA | 8.52 | 37.9 |  | 
47 | AAAAUGGUCUAGGAUAUGACAAAUCUGAGCACGUCAGAAGGAGACACAUGAGGAUCACCCAUGUGGGUGCGAAA | 36.1 | 189 |  | 
48 | AUCAUGAGAGGAUAUACAUGAGGAUCACCCAUGUUCUUAUCUCGUCGUGCUCCAUUACGUAGAAGGCUCAUUUA | 16 | 49.2 |  | 
49 | UGAACUUCAGAGAAGGUCGAAUCACAACGGUUCGAAGGAUAUCUGGAAACAUGAGGAUCACCCAUGUAACCGGGUGGAUGUCCU | 56.2 | 242 |  | 
50 | AUAUGAUUAAGAGGAUAUAUACAACAUGAGGAUCACCCAUGUACCCAUGUAGUAGAAGGUUUGUUUUUAUAUAAUAAUAUAAUU |  |  | 74.8 | 52.1
51 | UUCAAAUUCGUAGGAUAUGUAUAAAUUAUCUACAUGAGGAUCACCCAUGUUUUCAUUUUAAAUUGACAGAAGGACGUAAUCUUA |  |  | 16.4 | 7.87
52 | CAUAACGGCUGAGGAUAUUGAAUGUGCGUGGACAUGAGGAUCACCCAUGUUCAAGAAGGCAGCAAUUUACUUGGGUCUACCCGC | 40.9 | 309 |  | 
53 | AUGGAUAUCACAGGAUAUGCCCGGGAUACCCGGGCAGAAGGGUGAUCCAUCCUAUGUAAAUACAUGAGGAUCACCCAUGUGUCC |  |  | 75 | 71.2
54 | AGCAGCUCGUCAGGAUAUACGUCACUGCGUCAGCAGUGUGGUAAGAUCACAUGAGGAUCACCCAUGUAGAAGGGACGAGCUGAU | 13.7 | 273 |  | 
55 | GUCUUCCUAGGAUAUACAUGAGGAUCACCCAUGUACAGUUUCGUCAAAGGAUACUCGCGUAGAAGGAGGUGGAU | 26 | 50.7 |  | 
